Test results from ChEMBL document CHEMBL1125263, “Streptonigrin and related compounds. 5. Synthesis and evaluation of some isoquinoline analogues” (J Med Chem, 1991).
Values after ≈ are worked out from the molar mass of the structure shown.

What was measured:
Bacillus subtilis [1] = assay: In vitro antibacterial activity measured against Bacillus subtilis and relative potency expressed with respect to streptonigrin.; type: functional
How it was run: (§1)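 Agar disc-diffusion plates seeded with B. subtilis spores, six discs per plate, incubated at 37 °C for 20 h. Zones of inhibition measured and averaged over four replicates. Zone diameter varied linearly with log concentration. Slopes were fitted by regression, with standard errors of the slope calculated.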

Bacillus subtilis [2] = assay: Antibacterial activity against Bacillus subtilis and values were expressed as standard error for slope; type: functional; how it was run: as §1
Bacillus subtilis [3] = assay: In vitro antibacterial activity against Bacillus subtilis; type: functional
Lepidium sativum [4] = assay: In vitro root inhibition activity using seedlings of Lepidium sativum; type: functional, organism-based
How it was run: (§2)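 Cress (L. sativum) seeds soaked in water 15–20 min, germinated on 0.6% agar at 27 °C in the dark for 24 h until radicles were ca. 1 cm. DMSO solutions (2000–40 μg/mL stocks, 200 μL per 20 mL agar) were set in 0.6% agar; DMSO-only controls. Eight seedlings per plate, 24 h at 27 °C in the dark. New root growth measured, duplicate runs (16 seedlings). %I = 1 − (T/C) × 100; probit analysis and linear regression gave I50.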

Lepidium sativum [5] = assay: In vitro root inhibition activity measured using seedlings of Lepidium sativum, and relative potency expressed with respect to streptonigrin.; type: functional; how it was run: as §2

MIC (Bacillus subtilis [3]) | SMILES | Relative potency (Bacillus subtilis [1]) | Slope (Bacillus subtilis [2]) | I50 (Lepidium sativum [4]) | Relative potency (Lepidium sativum [5])
27.2 µM (≈ 7.62 µg/mL) | COC1=C(N)C(=O)c2c(ccnc2-c2ccccc2)C1=O | 0.05 | 14.78 | 11.25 nM ml-1 | 1.12
16 µM (≈ 5.72 µg/mL) | C/N=C1\C(=O)c2ccnc(Cc3ccccc3)c2C(O)=C1Br | 0.09 | 11.31 | 30.05 nM ml-1 | 0.42
1.37 µM (≈ 0.694 µg/mL) | COC1=C(N)C(=O)c2nc(-c3nc(C(=O)O)c(C)c(-c4ccc(OC)c(OC)c4O)c3N)ccc2C1=O [STREPTONIGRIN] | 1 | 5.51 | 12.65 nM ml-1 | 1
39.3 µM (≈ 11.1 µg/mL) | COC1=C(N)C(=O)c2c(ccnc2-c2ccccn2)C1=O | 0.03 | 12.37 | 12.7 nM ml-1 | 0.99
16 µM (≈ 4.71 µg/mL) | COC1=C(N)C(=O)c2c(ccnc2Cc2ccccc2)C1=O | 0.09 | 11.31 | 13.7 nM ml-1 | 0.92
35.8 µM (≈ 10.6 µg/mL) | COC1=C(N)C(=O)c2c(ccnc2-c2ccc(N)cc2)C1=O | 0.04 | 12.64 | 15.49 nM ml-1 | 0.82
5.2 µM (≈ 1.69 µg/mL) | COC1=C(N)C(=O)c2c(ccnc2-c2cccc([N+](=O)[O-])c2)C1=O | 0.26 | 4.93 | 6.43 nM ml-1 | 1.96
0.25 µM (≈ 0.0886 µg/mL) | COC1=C(N)C(=O)c2nc(-c3nc(C(=O)O)c(C)cc3N)ccc2C1=O | 5.48 | 4.75 | 5.5 nM ml-1 | 2.3
6.76 µM (≈ 2.62 µg/mL) | C/N=C1\C(=O)c2ccnc(-c3ccccc3[N+](=O)[O-])c2C(O)=C1Br | 0.2 | 5.21 | 10 nM ml-1 | 1.3
17.2 µM (≈ 5.08 µg/mL) | COC1=C(N)C(=O)c2c(ccnc2-c2ccccc2N)C1=O | 0.08 | 9.2 | 65 nM ml-1 | 0.19
14.1 µM (≈ 3.97 µg/mL) | COC1=C(N)C(=O)c2nc(-c3ccccn3)ccc2C1=O | 0.1 | 10.23 | 9.18 nM ml-1 | 1.37
9 µM (≈ 2.93 µg/mL) | COC1=C(N)C(=O)c2c(ccnc2-c2ccccc2[N+](=O)[O-])C1=O | 0.15 | 10.3 | 6.03 nM ml-1 | 2.09
33.4 µM (≈ 9.86 µg/mL) | COC1=C(N)C(=O)c2c(ccnc2-c2cccc(N)c2)C1=O | 0.04 | 11.7 | 22.37 nM ml-1 | 0.57
– | COC1=C(N)C(=O)c2c(ccnc2-c2ccc([N+](=O)[O-])cc2)C1=O | – | – | 9.41 nM ml-1 | 1.34
